Experimental data collected from several papers.
Lines come from different studies, so protocols differ.
MAPK10: Mitogen-activated protein kinase 10 (MAPK10, Homo sapiens, UniProt P53779)
ST14: Suppressor of tumorigenicity 14 protein (ST14, Homo sapiens, UniProt Q9Y5Y6)
CDK2 with cyclin A2: Cyclin-dependent kinase 2, with cyclin A2 (CDK2, Homo sapiens, UniProt P24941)

SMILES	target	test	conditions	quantity	result
Cc1cc(NC(=O)c2cccc(NC(=O)/C=C/CN(C)C)c2)ccc1Nc1nccc(-c2cccnc2)n1	MAPK10	binding, competition with immobilised ligand	1 µM	remaining binding	0%
CC(C)(NC(=O)[C@H](Cc1cscn1)NC(=O)CCc1ccccc1)C(=O)N[C@@H](CCCNC(=N)N)C(=O)c1nc2ccccc2s1	ST14	enzyme activity, inhibitor	0.1 µM	remaining activity	4%
COc1ccc(CN2C[C@](C)(O)[C@@H]3C[C@H]2[C@@H](C)c2nc4ccccc4c(-c4ccccc4)c23)cc1	Delta-type opioid receptor (Oprd1, Rattus norvegicus, UniProt P33533)	ligand displacement, radioligand	1 µM	inhibition	0%
N=C(N)NCCC[C@H](NC(=O)[C@H](Cc1ccc(C(=O)c2ccccc2)cc1)NC(=O)[C@H](Cc1cscn1)NC(=O)CCc1ccccc1)C(=O)c1nc2ccccc2s1	ST14	enzyme activity, inhibitor	0.1 µM	remaining activity	89%
CC(=O)Nc1c(N)nc(SCC(=O)N/N=C/c2ccc([N+](=O)[O-])cc2)[nH]c1=O	CDK2 with cyclin A2	enzyme activity, inhibitor	20 nM	inhibition	21.3%
N=C(N)NCCC[C@H](NC(=O)[C@@H](CC1CCCCC1)NC(=O)[C@H](Cc1cscn1)NC(=O)CCc1ccccc1)C(=O)c1nc2ccccc2s1	ST14	enzyme activity, inhibitor	0.1 µM	remaining activity	95%
CNc1ncc2c(/C=C/C(=O)N3CCC(OC)CC3)nn(Cc3cccc(C(F)(F)F)c3)c2n1	MAPK10	enzyme activity, inhibitor, radiometric	1 µM	remaining activity	87%
CC(=O)Nc1c(N)nc(SCC(=O)NN)[nH]c1=O	CDK2 with cyclin A2	enzyme activity, inhibitor	0.1 µM	inhibition	41.2%
C=CC(=O)N1CCC(COCC(=O)N2CCN(c3nc(-c4cnc(N)nc4C(F)F)nc(N4CCOC[C@@H]4C)n3)CC2)CC1	Mitogen-activated protein kinase 6 (MAPK6, Homo sapiens, UniProt Q16659)	binding, competition with immobilised ligand	1 µM	remaining binding	100%
COc1cc(-c2cncc3c2CN(C)Cc2cc(N4CCNCC4)ccc2-3)cc(OC)c1OC	Cyclin-dependent kinase 2, with cyclin E (CDK2, Homo sapiens, UniProt P24941)	enzyme activity, inhibitor	1 µM	remaining activity	107%
CC(C)(C)[C@H](NC(=O)[C@H](Cc1cscn1)NC(=O)CCc1ccccc1)C(=O)N[C@@H](CCCNC(=N)N)C(=O)c1nc2ccccc2s1	ST14	enzyme activity, inhibitor	0.1 µM	remaining activity	89%
CC(=O)c1c(C)c2cnc(Nc3ccc(N4CCNCC4)cn3)nc2n(C2CCCC2)c1=O	Cyclin-dependent kinase 2 (CDK2, Homo sapiens, UniProt P24941)	enzyme activity, inhibitor, ADP detection	1 µM	activity vs control	79%
Cc1cc([C@@H](C)Nc2ccccc2C(=O)O)c2nc(N3CCC(F)(F)CC3)c(C#N)c(=O)n2c1	Serine/threonine-protein kinase pim-1 (PIM1, Homo sapiens, UniProt P11309)	binding, competition with immobilised ligand	1 µM	remaining binding	100%
N=C(N)NCCC[C@H](NC(=O)[C@H](Cc1cccc(I)c1)NC(=O)[C@H](Cc1cscn1)NC(=O)CCc1ccccc1)C(=O)c1nc2ccccc2s1	ST14	enzyme activity, inhibitor	0.1 µM	remaining activity	79%
CNC(=O)c1cc(Oc2ccc(NC(=O)Nc3ccc(Cl)c(C(F)(F)F)c3)cc2)ccn1	CDK2 with cyclin A2	enzyme activity, inhibitor	0.5 µM	inhibition	74%
